How the values were obtained:
Rattus norvegicus [1] = test: Toxicity in Wistar rat scopolamine-induced cognition impairment model assessed as change in movement at 1 umol/100 g body weight, ip; format: organism-based; conditions: in vivo
How it was run: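 60-day-old female Wistar rats were trained in an eight-arm radial maze to no errors in under 60 s on 3 consecutive days; each rat served as its own control. Compound in saline was given i.p., then scopolamine (0.05 mg/100 g, saline, i.p.) 5 min later. Errors plus baits not found after 10 min and total searching time were recorded before and 20, 60 and 120 min after scopolamine; n = 14, mean ± SEM.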

[2] = molecular target: Amyloid-beta precursor protein (Homo sapiens) (UniProt P05067); test: Inhibition of amyloid beta (1 to 42) aggregation (unknown origin) at 100 uM after 1 hr by thioflavin T fluorescence assay relative to control
How it was run: (§1)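 Aβ42 stock (200 µM in DMSO) centrifuged 12,000 rpm for 10 min; supernatant used. Compound (2 µL of 0.2–4.0 mM DMSO stock) and 2 µL Aβ42 stock added to 76 µL PBS pH 7.4, incubated 1 h at room temperature. 80 µL of 5 µM ThT in 50 mM glycine-NaOH pH 8.5 then added; fluorescence read at excitation 430 nm, emission 488 nm.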

Rattus norvegicus [3] = test: Toxicity in Wistar rat assessed as ethylmorphine-N-demethylation activity in liver measured as formaldehyde level at 6 umol/100 g body weight, ip by photometric analysis relative to control; format: organism-based; conditions: in vivo
Rattus norvegicus [4] = test: Toxicity in Wistar rat assessed as GSH level in kidney at 1 umol/100 g body weight, ip by fluorometric analysis relative to control; format: organism-based; conditions: in vivo
Rattus norvegicus [5] = test: Toxicity in Wistar rat assessed as body weight at 6 umol/100 g body weight, ip relative to control; format: organism-based; conditions: in vivo
Rattus norvegicus [6] = test: Toxicity in Wistar rat assessed as lipidperoxidation product level in liver at 6 umol/100 g body weight, ip relative to control; format: organism-based; conditions: in vivo
Rattus norvegicus [7] = test: Toxicity in Wistar rat assessed as liver weight at 1 umol/100 g body weight, ip relative to control; format: organism-based; conditions: in vivo
Rattus norvegicus [8] = test: Toxicity in Wistar rat assessed as GSSG level in brain at 6 umol/100 g body weight, ip by fluorometric analysis relative to control; format: organism-based; conditions: in vivo
How it was run: (§2)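 Rats dosed i.p.; tissues taken after 24 h. For GSH/GSSG, tissue homogenized in 11 volumes of 0.2 M sodium phosphate (5 mM EDTA, pH 8.0) plus 4 volumes of 25% metaphosphoric acid and centrifuged 12 000 × g, 4 °C, 30 min; supernatant read photometrically (GSH) or fluorometrically (GSSG). Lipid peroxidation products measured as TBARS in 19-volume ice-cold saline homogenates, fluorometrically.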

Rattus norvegicus [9] = test: Toxicity in Wistar rat assessed as kidney weight at 1 umol/100 g body weight, ip relative to control; format: organism-based; conditions: in vivo
Rattus norvegicus [10] = test: Toxicity in Wistar rat assessed as protein content in liver at 6 umol/100 g body weight, ip by Biuret method relative to control; format: organism-based; conditions: in vivo
How it was run: (§3)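 Rats dosed i.p.; after 24 h, liver homogenized 1:3 w/v in 0.1 M sodium phosphate pH 7.4 and centrifuged at 9000 × g, 4 °C, 20 min. Supernatant protein determined by the Biuret method. Ethoxyresorufin-O-deethylation measured fluorometrically as resorufin formed.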

Rattus norvegicus [11] = test: Toxicity in Wistar rat assessed as GSSG level in kidney at 1 umol/100 g body weight, ip by fluorometric analysis relative to control; format: organism-based; conditions: in vivo; how it was run: as §2
Rattus norvegicus [12] = test: Toxicity in Wistar rat assessed as lipidperoxidation product level in liver at 1 umol/100 g body weight, ip relative to control; format: organism-based; conditions: in vivo
Rattus norvegicus [13] = test: Toxicity in Wistar rat assessed as protein content in liver at 1 umol/100 g body weight, ip by Biuret method relative to control; format: organism-based; conditions: in vivo; how it was run: as §3
Rattus norvegicus [14] = test: Toxicity in Wistar rat assessed as ethylmorphine-N-demethylation activity in liver measured as formaldehyde level at 1 umol/100 g body weight, ip by photometric analysis relative to control; format: organism-based; conditions: in vivo
Rattus norvegicus [15] = test: Toxicity in Wistar rat assessed as lipidperoxidation product level in kidney at 1 umol/100 g body weight, ip by fluorometric analysis relative to control; format: organism-based; conditions: in vivo; how it was run: as §2
Rattus norvegicus [16] = test: Toxicity in Wistar rat assessed as total glutathione level in kidney at 6 umol/100 g body weight, ip by fluorometric analysis relative to control; format: organism-based; conditions: in vivo; how it was run: as §2
[17] = molecular target: Amyloid-beta precursor protein (Homo sapiens) (UniProt P05067); test: Inhibition of amyloid beta (1 to 42) aggregation (unknown origin) after 1 hr by thioflavin T fluorescence assay; how it was run: as §1
Rattus norvegicus [18] = test: Toxicity in Wistar rat assessed as GSH level in kidney at 6 umol/100 g body weight, ip by fluorometric analysis relative to control; format: organism-based; conditions: in vivo
Rattus norvegicus [19] = test: Toxicity in Wistar rat assessed as brain weight at 6 umol/100 g body weight, ip relative to control; format: organism-based; conditions: in vivo
Rattus norvegicus [20] = test: Toxicity in Wistar rat assessed as GSSG level in kidney at 6 umol/100 g body weight, ip by fluorometric analysis relative to control; format: organism-based; conditions: in vivo; how it was run: as §2
Rattus norvegicus [21] = test: Toxicity in Wistar rat assessed as GSSG level in liver at 1 umol/100 g body weight, ip by fluorometric analysis relative to control; format: organism-based; conditions: in vivo; how it was run: as §2
Rattus norvegicus [22] = test: Toxicity in Wistar rat assessed as ethoxyresorufin-O-deethylation activity in liver measured as resorufin level at 6 umol/100 g body weight, ip by fluorometric analysis relative to control; format: organism-based; conditions: in vivo; how it was run: as §3
Rattus norvegicus [23] = test: Toxicity in Wistar rat assessed as GSH level in liver at 1 umol/100 g body weight, ip by fluorometric analysis relative to control; format: organism-based; conditions: in vivo
Rattus norvegicus [24] = test: Toxicity in Wistar rat assessed as lipidperoxidation product level in kidney at 6 umol/100 g body weight, ip by fluorometric analysis relative to control; format: organism-based; conditions: in vivo; how it was run: as §2
Rattus norvegicus [25] = test: Toxicity in Wistar rat assessed as ethoxycoumarin-O-deethylation activity in liver measured as 7-hydroxycoumarin level at 1 umol/100 g body weight, ip by fluorometric analysis relative to control; format: organism-based; conditions: in vivo
Rattus norvegicus [26] = test: Toxicity in Wistar rat assessed as change in movement at 1 umol/100 g body weight, ip; format: organism-based; conditions: in vivo
Rattus norvegicus [27] = test: Toxicity in Wistar rat assessed as GSH level in brain at 1 umol/100 g body weight, ip by fluorometric analysis relative to control; format: organism-based; conditions: in vivo
Rattus norvegicus [28] = test: Toxicity in Wistar rat assessed as ethoxyresorufin-O-deethylation activity in liver measured as resorufin level at 1 umol/100 g body weight, ip by fluorometric analysis relative to control; format: organism-based; conditions: in vivo; how it was run: as §3
Rattus norvegicus [29] = test: Toxicity in Wistar rat assessed as brain weight at 1 umol/100 g body weight, ip relative to control; format: organism-based; conditions: in vivo

Amyloid-beta precursor protein (Homo sapiens), sequence (P05067 whole entry): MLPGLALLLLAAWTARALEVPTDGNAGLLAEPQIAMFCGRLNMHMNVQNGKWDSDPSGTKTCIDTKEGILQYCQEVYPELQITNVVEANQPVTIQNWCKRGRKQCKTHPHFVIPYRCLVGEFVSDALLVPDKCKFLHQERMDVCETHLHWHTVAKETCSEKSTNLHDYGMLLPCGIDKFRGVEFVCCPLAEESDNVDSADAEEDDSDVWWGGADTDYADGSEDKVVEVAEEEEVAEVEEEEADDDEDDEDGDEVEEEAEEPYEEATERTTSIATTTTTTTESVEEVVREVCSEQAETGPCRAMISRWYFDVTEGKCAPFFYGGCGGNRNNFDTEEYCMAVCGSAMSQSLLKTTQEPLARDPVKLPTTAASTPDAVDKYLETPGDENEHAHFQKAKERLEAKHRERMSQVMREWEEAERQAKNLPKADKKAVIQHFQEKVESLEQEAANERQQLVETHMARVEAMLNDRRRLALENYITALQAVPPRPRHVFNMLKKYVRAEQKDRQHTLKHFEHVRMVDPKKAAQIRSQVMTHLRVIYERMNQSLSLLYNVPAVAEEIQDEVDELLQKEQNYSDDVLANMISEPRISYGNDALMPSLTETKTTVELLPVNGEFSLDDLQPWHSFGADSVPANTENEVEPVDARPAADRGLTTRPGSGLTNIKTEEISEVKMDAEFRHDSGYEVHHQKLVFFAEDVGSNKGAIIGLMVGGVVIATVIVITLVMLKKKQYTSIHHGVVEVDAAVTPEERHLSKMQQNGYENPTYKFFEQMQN

SMILES: COc1ccc2c(c1)oc1cccc(CN(C(=O)CCO[N+](=O)[O-])C(C)C)c12
- Activity (Rattus norvegicus [1]): Non-toxic
- inhibition [2]: 25%
- Activity (Rattus norvegicus [3]): 0.52 nmol/mg/min
- Activity (Rattus norvegicus [4]): 1462 µg/g
- Activity (Rattus norvegicus [5]): 259 g
- Activity (Rattus norvegicus [6]): 63.9 nmol/g
- Activity (Rattus norvegicus [7]): 7.6 g
- Activity (Rattus norvegicus [8]): 79.1 µg/g
- Activity (Rattus norvegicus [9]): 0.93 g
- Activity (Rattus norvegicus [10]): 64.7 mg/mL
- Activity (Rattus norvegicus [11]): 161 µg/g
- Activity (Rattus norvegicus [12]): 57.7 nmol/g
- Activity (Rattus norvegicus [13]): 66.4 mg/mL
- Activity (Rattus norvegicus [14]): 0.48 nmol/mg/min
- Activity (Rattus norvegicus [15]): 93.2 nmol/g
- Activity (Rattus norvegicus [16]): 1800 µg/g
- inhibition [17]: Dose-dependent effect
- Activity (Rattus norvegicus [18]): 1483 µg/g
- Activity (Rattus norvegicus [19]): 1.87 g
- Activity (Rattus norvegicus [20]): 159 µg/g
- Activity (Rattus norvegicus [21]): 411 µg/g
- Activity (Rattus norvegicus [22]): 121 pmol/mg/min
- Activity (Rattus norvegicus [23]): 2542 µg/g
- Activity (Rattus norvegicus [24]): 96.2 nmol/g
- Activity (Rattus norvegicus [25]): 187 pmol/mg/min
- Activity (Rattus norvegicus [26]): Non-toxic
- Activity (Rattus norvegicus [27]): 645 µg/g
- Activity (Rattus norvegicus [28]): 114 pmol/mg/min
- Activity (Rattus norvegicus [29]): 1.95 g
